pIC50: −log10 of the molar value.
Tests used:
[1] = molecular target: podoplanin–CLEC-2 interaction (Homo sapiens, UniProt Q9P126); experiment: ALPHA screen podoplanin–CLEC-2 interaction assay; format: binding
Procedure, shortened: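 Biotinylated human podoplanin–rabbit Fc (50 nM) plus human CLEC-2 extracellular domain (Ser55–Pro229)–6xHis (250 nM), both expressed in HEK293T and purified, incubated with test compound (vehicle 0.1% v/v DMSO) 30 min at 4°C. Then 40 µg/mL streptavidin donor beads, 30 min at RT in the dark, then 40 µg/mL nickel acceptor beads, 60 min at RT in the dark. ALPHA signal read; false positives excluded by TruHits counter-screen; IC50 from concentration series.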

washed human platelets = experiment: Light transmission platelet aggregation; format: cell-based; conditions: for effect on platelet aggregation induced by 10 µM katacine: pretreatment 5 min, PRT-060318 1 µM, PP2 20 µM
Procedure, shortened: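 Platelets came from citrated blood of healthy donors free of antiplatelet drugs for 14 days. They were washed from PRP with 0.2 µg/mL prostacyclin, resuspended in modified Tyrode's buffer pH 7.3 and rested 30 min at RT. Platelets (2 × 10^8/mL) were stirred at 1,200 rpm at 37°C and stimulated with test compound (1–30 µM). Pretreatment was 5 min at 37°C with PP2 20 µM, PRT-060318 1 µM, AYP1 10 µg/mL or 0.1% DMSO. Read-out was light transmission; three independent experiments, mean + SD.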

Syk Y525/526 = experiment: Phospho-specific immunoblot of platelet lysates, Syk; format: cell-based, human; conditions: katacine 10 µM, rhodocytin 100 nM; 5 min; 9 µM eptifibatide
LAT Y200 = experiment: Phospho-specific immunoblot of platelet lysates, LAT; format: cell-based, human; conditions: katacine 10 µM, rhodocytin 100 nM; 5 min; 9 µM eptifibatide
CLEC-2 = experiment: Immunoprecipitation of CLEC-2 and 4G10 western blot; format: cell-based, human; conditions: katacine 10 µM, rhodocytin 100 nM
Procedure, shortened: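 Platelets (4 × 10^8/mL, 9 µM eptifibatide) were stimulated 5 min at 37°C, stirring at 1,200 rpm, with test compound, rhodocytin or vehicle. Lysis was in NP-40 buffer with protease inhibitors and orthovanadate, pH 7.5. Lysates were precleared on Sepharose, then incubated 30 min with 2 µg anti-CLEC-2 antibody AYP1 and captured for 60 min. Immunoprecipitates were blotted with 4G10; signal was expressed as fold over vehicle.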

FcR γ-chain = FcR γ-chain phosphorylation, western blot of whole cell lysate; format: cell-based, human; conditions: katacine 10 µM, CRP 3 µg/mL
mouse washed platelets = experiment: Mouse platelet aggregation; format: cell-based; conditions: katacine 10 µM; 2x10^8 platelets/mL
mouse platelet lysates = experiment: Protein tyrosine phosphorylation in mouse platelet lysates; format: cell-based; conditions: katacine 10 µM; 4x10^8 platelets/mL

Sequence of podoplanin–CLEC-2 interaction (Q9P126 55-229): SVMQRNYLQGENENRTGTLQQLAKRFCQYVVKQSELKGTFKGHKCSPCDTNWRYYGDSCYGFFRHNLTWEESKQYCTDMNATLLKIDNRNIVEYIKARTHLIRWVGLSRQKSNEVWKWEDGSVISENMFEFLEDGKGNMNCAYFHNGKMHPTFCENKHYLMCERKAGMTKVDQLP

Structure (SMILES): O=C(O)c1cc(O)c2c(c1)[C@H]([C@H]1c3cc(C(=O)O)cc(O)c3C(=O)c3c(O[C@@H]4O[C@H](CO)[C@@H](O)[C@H](O)[C@H]4O)cccc31)c1cccc(O[C@@H]3O[C@H](CO)[C@@H](O)[C@H](O)[C@H]3O)c1C2=O [sennoside A, Sennoside A]
- pIC50 [1]: 5.89
- effect on platelet aggregation (washed human platelets; 10 and 30 µM, data not shown): no effect
- effect on the platelet aggregation response to rhodocytin (washed human platelets; 10 and 30 µM, rhodocytin 100 nM, data not shown): no effect

Structure (SMILES): CC(C)(C)n1nc(-c2ccc(Cl)cc2)c2c(N)ncnc21 [PP2, reference compound]
- effect on platelet aggregation induced by 10 µM katacine (washed human platelets): completely blocked

Structure (SMILES): Oc1cc(O)c2c(c1)O[C@H](c1cc(O)c(O)c(O)c1)[C@H](O)[C@H]2c1c(O)cc(O)c2c1O[C@H](c1cc(O)c(O)c(O)c1)[C@H](O)[C@H]2c1c(O)cc(O)c2c1O[C@H](c1cc(O)c(O)c(O)c1)[C@H](O)C2 [katacine, Katacine]
- pIC50 [1]: 5.57
- platelet aggregation, concentration–response (washed human platelets; at 5 μM and below): no response
- platelet aggregation, concentration–response (washed human platelets; at 10 and 30 μM): maximal aggregation
- platelet aggregation (washed human platelets; katacine 10 µM, washed platelets 2 × 10^8/mL): 77.7 ± 9%
- increase in phosphorylation of Syk Y525/526 relative to vehicle (Syk Y525/526): 4.5 ± 0.9 fold
- increase in phosphorylation of LAT Y200 relative to vehicle (LAT Y200): 18.8 ± 5.9 fold
- increase in phosphorylation levels of CLEC-2 relative to vehicle (CLEC-2): 6.6 ± 4.6 fold
- phosphorylation of FcR γ-chain (FcR γ-chain): did not stimulate an increase
- platelet aggregation in mouse platelets (mouse washed platelets): did not observe platelet aggregation
- protein tyrosine phosphorylation in mouse platelets (mouse platelet lysates): did not observe

Structure (SMILES): Cc1cccc(Nc2nc(N[C@@H]3CCCC[C@@H]3N)ncc2C(N)=O)c1 [PRT-060318, reference compound]
- effect on platelet aggregation induced by 10 µM katacine (washed human platelets): completely blocked

From article PMC9393086 (Thrombosis and Haemostasis, 2022)
